Experimental data reported in ChEMBL document CHEMBL3244059, “Synthesis and pharmacological activity of a phosphate ester of delta8-tetrahydrocannabinol” (J Med Chem, 1978).
Calls of active or inactive are those of the source. The calls are words filed in the database; no cut-off is given here.

Legend:
[1] = Drug metabolism in mouse liver homogenates assessed as compound hydrolysis at pH 5 after 30 mins by spectrophotometric analysis in presence of alkaline phosphatase; assay type: ADME, tissue-based; details: read-out: Drug metabolism
In short: (§1)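 Substrate (1.5 μmol) incubated at 37 °C with mouse liver homogenate (equivalent to 0.1 g liver) in 0.1 M glycine buffer pH 9.6 or 0.1 M acetate buffer pH 5.0. Sampled at 15, 30 and 60 min. Percent hydrolysis given as mean of duplicate determinations.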

Mus musculus [2] = experiment: Cataleptogenic activity in iv dosed ddN mouse assessed as induction of catalepsy after 60 mins by bar test; assay type: functional
In short: (§2)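 Catalepsy scored by a modified simple bar test at 30 and 60 min after iv tail-vein injection (0.1 mL/10 g; 1% Tween 80 suspension or saline solution). Eight mice per dose; vehicle controls. ED50 with 95% confidence limits at peak time.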

[3] = Drug metabolism in mouse liver homogenates assessed as compound hydrolysis at pH 5 after 15 mins by spectrophotometric analysis in presence of alkaline phosphatase; assay type: ADME, tissue-based; details: read-out: Drug metabolism; in short: as §1
Mus musculus [4] = experiment: Hypothermic activity in ddN mouse assessed as reduction of rectal temperature at 20 mg/kg, iv after 2 hrs; assay type: functional
In short: (§3)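 Rectal temperature taken with a thermistor thermometer after iv tail-vein dosing at 10 or 20 mg/kg (1% Tween 80 suspension or saline solution). Room held at 23 ± 1 °C; time course followed up to 5 h. Decline reported as mean ± SE of eight mice.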

[5] = Drug metabolism in mouse liver homogenates assessed as compound hydrolysis at pH 5 after 60 mins by spectrophotometric analysis in presence of alkaline phosphatase; assay type: ADME, tissue-based; details: read-out: Drug metabolism; in short: as §1
Mus musculus [6] = experiment: Potentiation of thiopental-induced sleep in iv dosed ddN mouse assessed as loss of righting reflex after 60 mins administered with saline; assay type: functional
In short: (§4)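 Pretreatment given iv (saline solution or 1% Tween 80 suspension; vehicle controls for each), followed 30 or 60 min later by thiopental 80 mg/kg iv. Sleep measured as loss of righting reflex. Potentiation counted positive when sleeping time exceeded twice the matching control. Eight mice per dose; ED50 with confidence limits.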

[7] = Drug metabolism in mouse liver homogenates assessed as compound hydrolysis at pH 9.6 after 15 mins by spectrophotometric analysis in presence of alkaline phosphatase; assay type: ADME, tissue-based; details: read-out: Drug metabolism; in short: as §1
[8] = Drug metabolism in mouse liver homogenates assessed as compound hydrolysis at pH 9.6 after 60 mins by spectrophotometric analysis in presence of alkaline phosphatase; assay type: ADME, tissue-based; details: read-out: Drug metabolism; in short: as §1
Mus musculus [9] = experiment: Cataleptogenic activity in iv dosed ddN mouse assessed as induction of catalepsy after 30 to 60 mins by bar test; assay type: functional; in short: as §2
Mus musculus [10] = experiment: Acute toxicity in ddN mouse assessed as mortality up to 160 mg/kg, iv after 24 hrs; assay type: organism-based; set-up: dose 160 mg/kg, route intravenous; details: in vivo
In short: (§5)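 Mice dosed iv via tail vein, 0.1 mL/10 g body weight; parent compound as suspension in 1% Tween 80, phosphate as solution in saline. Eight animals per dose.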

Mus musculus [11] = experiment: Hypothermic activity in ddN mouse assessed as reduction of rectal temperature at 10 mg/kg, iv after 2 hrs; assay type: functional; in short: as §3
[12] = Drug metabolism in mouse liver homogenates assessed as compound hydrolysis at pH 9.6 after 30 mins by spectrophotometric analysis in presence of alkaline phosphatase; assay type: ADME, tissue-based; details: read-out: Drug metabolism; in short: as §1
Mus musculus [13] = experiment: Potentiation of thiopental-induced sleep in iv dosed ddN mouse assessed as loss of righting reflex after 30 to 60 mins; assay type: functional; in short: as §4
[14] = Acute toxicity in iv dosed ddN mouse assessed as mortality after 24 hrs; assay type: organism-based; details: in vivo; in short: as §5
Mus musculus [15] = experiment: Hypothermic activity in ddN mouse assessed as reduction of rectal temperature at 20 mg/kg, iv after 1 hr; assay type: functional; in short: as §3
Mus musculus [16] = experiment: Cataleptogenic activity in iv dosed ddN mouse assessed as induction of catalepsy after 30 mins by bar test; assay type: functional, organism-based; in short: as §2
Mus musculus [17] = experiment: Potentiation of thiopental-induced sleep in iv dosed ddN mouse assessed as loss of righting reflex after 60 mins administered with 1% Tween-80; assay type: functional, organism-based; in short: as §4
Mus musculus [18] = experiment: Hypothermic activity in ddN mouse assessed as reduction of rectal temperature at 10 mg/kg, iv after 1 hr; assay type: functional; in short: as §3

`CCCCCc1cc2c(c(OP(=O)([O-])[O-])c1)[C@@H]1CC(C)=CC[C@H]1C(C)(C)O2.[Na+].[Na+]` gave a metabolised at 0.5 h [1] of 20.7%, an Activity (Mus musculus [2]) of 10% and a metabolised at 0.25 h [3] of 15.3%. The T (Mus musculus [4]) was 5 °C, the metabolised at 1 h [5] was 29.2% and the Activity (Mus musculus [6]) was 7%. The metabolised at 0.25 h [7] was 7.8%, the metabolised at 1 h [8] was 24.5% and the ED50 (Mus musculus [9]) was 37 mg/kg. For the same molecule, the Activity (Mus musculus [10]) was “Non-toxic”, the T (Mus musculus [11]) was 2.4 °C and the metabolised at 0.5 h [12] was 13.9%. The ED50 (Mus musculus [13]) was 17.5 mg/kg.
With `CCCCCc1cc(O)c2c(c1)OC(C)(C)[C@@H]1CC=C(C)C[C@@H]21` [DELTA-8-TETRAHYDROCANNABINOL] the LD50 at 24 h [14] was 27.5 mg/kg, the T (Mus musculus [15]) was 4.8 °C and the Activity (Mus musculus [16]) was “Active”. For the same molecule, the Activity (Mus musculus [17]) was “Active”, the T (Mus musculus [18]) was 3.8 °C and the ED50 (Mus musculus [9]) was 3.3 mg/kg. The ED50 (Mus musculus [13]) was 1.2 mg/kg.
In the case of `O=[N+]([O-])c1ccc(OP(=O)(O)O)cc1` [p-NITROPHENYLPHOSPHATE], the metabolised at 0.5 h [1] was 96.7%, the metabolised at 0.25 h [3] was 88.9% and the metabolised at 1 h [5] was 97.7%. It also gave a metabolised at 0.25 h [7] of 21.5%, a metabolised at 1 h [8] of 73.6% and a metabolised at 0.5 h [12] of 36.4%.
